Measurements: paper PMC6282495 (Clinical Pharmacology and Therapeutics, 2018)
Entries after “also recorded” stand apart in the source; their conditions may differ. Read-outs that look alike come from different tables or passages of the source.

Key:
[1] = test system: whole blood neutrophil elastase (NE) activity; experiment: Whole blood NE activity; type: in vivo, human
How it was run: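 Part II only: healthy males on 10, 25 or 40 mg once daily for 21 or 28 days, or placebo (pooled). Whole-blood NE activity was expressed as percent change from each subject's baseline, […]. The 25 and 40 mg cohorts had follow-up visits up to 1 month after leaving the unit. ANC-normalized activity was fitted with a transit-compartment maturation model in which plasma concentration inhibits entry into the first compartment via a sigmoid Hill function. Blood neutrophil half-life was fixed from literature and maximal inhibition was fixed at complete.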

[2] = Safety and tolerability in healthy subjects; type: in vivo, human
[3] = test system: efflux transporters; experiment: In-house data on efflux transporter substrate status; type: in vitro ADME
[4] = AZD7986 plasma pharmacokinetics; type: in vivo, human
How it was run: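 Healthy male subjects received oral AZD-class test compound. In Part I, single doses of 5–65 mg were given to cohorts of nine, three of them on placebo, with plasma sampled up to 96 h. In Part II, 10, 25 or 40 mg were given once daily for 21 or 28 days, with sampling up to 24 h after the first dose and 96 h after the last. Steady state was checked from predose levels on Days 18–20 and 21/28. Parameters came from noncompartmental analysis.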

[5] = test system: activation of NSPs (NE, Pr3, and CatG) in human primary bone marrow-derived CD34+ neutrophil progenitor cells; conditions: cited from earlier work
[6] = In-house data on metabolic clearance routes and plasma protein binding; type: in vitro ADME
[7] = Population PK model; type: in vivo, human
How it was run: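 Pooled Part I and II plasma concentrations (5–65 mg single doses; 10–40 mg once daily) were fitted with a three-compartment model. It had first-order absorption with lag, a dose-dependent bioavailability power model (relative bioavailability at 5 mg fixed to 1), and volumes per kg bodyweight. Slow peripheral volume and bioavailability were allowed to change between first dose and steady state. Interindividual variability was on Vc, CL, Frel, ka and Alag, with additive log-scale error. Estimates carry 90% CI, with visual predictive checks from 1,000 simulations.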

[8] = test system: DPP1; conditions: once daily, 21 days of dosing; cited from earlier work
[9] = test system: NSP activity; conditions: 21 days of dosing; cited from earlier work
[10] = cited from earlier work
[11] = between first dose and steady state

Cn1c(=O)oc2ccc(-c3ccc(C[C@@H](C#N)NC(=O)[C@@H]4CNCCCO4)cc3)cc21 [AZD7986]
Observed reduction of whole blood NE activity, on average ([1]; 40 mg dose group, 28 days once daily): more than 50% | Recovery of NE activity after cessation of dosing ([1]; 25 and 40 mg cohorts, follow-up visits): recovers once treatment is stopped | IIV IC50, interindividual variability in IC50 ([1]; PK-PD model): 33.3% | nH, Hill coefficient ([1]; PK-PD model, Imax fixed to 1 (100%)): 0.697 | Average time to steady state of whole blood NE activity after initiation of dosing ([1]; implied by estimated MTT, N and PK): about 25 days | Start of response in whole blood NE activity after treatment initiation ([1]; three active doses compared to placebo): ~12 days | Discontinuation of treatment due to skin AE of lichenoid drug eruption ([2]; 25 mg, Day 13): One subject | Skin findings of special interest seen in the highest dose group ([2]; Part II, 40 mg, number of subjects): four | Skin findings of special interest seen in subjects treated with AZD7986 ([2]; Part II, number of subjects): five of the six | Effect on the number of neutrophils in blood ([2]; Part II, repeated dosing): no clinically significant effect | Clinical laboratory results, 12-lead ECGs, telemetry results ([2]; Parts I and II): No trends were observed | Infection risk ([2]; Parts I and II): no signal of increased infection risk | Serious adverse events ([2]; Parts I and II): No serious adverse events | Mild gingival bleeding, AZD7986 versus placebo ([2]; gingival probing): no difference | Overall tolerability ([2]; single doses 5-65 mg, once daily 10-40 mg for 21 or 28 days): well tolerated | Substrate for efflux transporters [3]: may be a substrate for efflux transporters | half-life ([4]; male, human, plasma, po, Terminal half-life, after a single oral dose): 20 to 26 h | Time of maximum plasma levels (Cmax) after dosing ([4]; oral dosing, healthy subjects): 0.5 to 1.5 h | Hill coefficient ([5]; NE, Pr3 and CatG): ~0.65 | Extent of inhibition of activation of all three NSPs ([5]; concentration-dependent): completely inhibit | IC50 ([5]; read-out: IC50 for inhibition of NSP activation, NE, Pr3 and CatG): 0.06 to 0.2 µM | Saturable metabolic clearance routes or plasma protein binding [6]: does not indicate | Increase in oral bioavailability ([7]; between 5 and 65 mg, power model): ~2 fold | Fsteadystate_change, percent change in bioavailability [7, 11]: 24.3% | Vp,slow,steadystate_change, percent change in volume of slowly equilibrating tissue compartment [7, 11]: 34% | Alag, absorption lag time ([7]; population PK model estimate): 0.159 h | CL, apparent clearance from central compartment ([7]; population PK model estimate): 12.0 L/h | IIV Alag, interindividual variability in Alag ([7]; population PK model estimate): 21.3% | IIV CL, interindividual variability in CL ([7]; population PK model estimate): 22.2% | IIV Frel, interindividual variability in Frel ([7]; population PK model estimate): 18.2% | IIV Vc, interindividual variability in Vcentral ([7]; population PK model estimate): 53.6% | IIV ka, interindividual variability in ka ([7]; population PK model estimate): 28.8% | Qfast, apparent intercompartmental clearance between plasma and rapidly equilibrating tissues ([7]; population PK model estimate): 122 L/h | Qslow, apparent intercompartmental clearance between plasma and slowly equilibrating tissues ([7]; population PK model estimate): 14.7 L/h | Vc, apparent volume per kg bodyweight of central plasma compartment ([7]; population PK model estimate): 0.368 L/kg | Vp,fast, apparent volume per kg bodyweight of rapidly equilibrating tissue compartment ([7]; population PK model estimate): 2.45 L/kg | ka, absorption rate constant ([7]; population PK model estimate): 0.809 h⁻¹ | Fslope, slope parameter for bioavailability vs. dose power model ([7]; relative to 5 mg single dose): 0.228 | Vp,slow, apparent volume per kg bodyweight of slowly equilibrating tissue compartment ([7]; single dose, population PK model estimate): 1.97 L/kg

CC[C@@H](/C=C/C(=O)N1CCc2ccccc21)NC(=O)C1(N)CCOCC1 [GSK2793660]
DPP1 inhibition in whole blood [8]: sustained inhibition; also recorded: sustained, near‐complete | Effect on NSP activity [9]: no clear effect | half-life ([10]; administered once daily): 1.5 h | Cases of skin desquamation [10]: seven | Downstream effect reported on skin [10]: epidermal desquamation on palmar and plantar surfaces
